The target of assay [1] is T1, Mineralocorticoid receptor (Homo sapiens, UniProt P08235).
T1 sequence (P08235 whole entry): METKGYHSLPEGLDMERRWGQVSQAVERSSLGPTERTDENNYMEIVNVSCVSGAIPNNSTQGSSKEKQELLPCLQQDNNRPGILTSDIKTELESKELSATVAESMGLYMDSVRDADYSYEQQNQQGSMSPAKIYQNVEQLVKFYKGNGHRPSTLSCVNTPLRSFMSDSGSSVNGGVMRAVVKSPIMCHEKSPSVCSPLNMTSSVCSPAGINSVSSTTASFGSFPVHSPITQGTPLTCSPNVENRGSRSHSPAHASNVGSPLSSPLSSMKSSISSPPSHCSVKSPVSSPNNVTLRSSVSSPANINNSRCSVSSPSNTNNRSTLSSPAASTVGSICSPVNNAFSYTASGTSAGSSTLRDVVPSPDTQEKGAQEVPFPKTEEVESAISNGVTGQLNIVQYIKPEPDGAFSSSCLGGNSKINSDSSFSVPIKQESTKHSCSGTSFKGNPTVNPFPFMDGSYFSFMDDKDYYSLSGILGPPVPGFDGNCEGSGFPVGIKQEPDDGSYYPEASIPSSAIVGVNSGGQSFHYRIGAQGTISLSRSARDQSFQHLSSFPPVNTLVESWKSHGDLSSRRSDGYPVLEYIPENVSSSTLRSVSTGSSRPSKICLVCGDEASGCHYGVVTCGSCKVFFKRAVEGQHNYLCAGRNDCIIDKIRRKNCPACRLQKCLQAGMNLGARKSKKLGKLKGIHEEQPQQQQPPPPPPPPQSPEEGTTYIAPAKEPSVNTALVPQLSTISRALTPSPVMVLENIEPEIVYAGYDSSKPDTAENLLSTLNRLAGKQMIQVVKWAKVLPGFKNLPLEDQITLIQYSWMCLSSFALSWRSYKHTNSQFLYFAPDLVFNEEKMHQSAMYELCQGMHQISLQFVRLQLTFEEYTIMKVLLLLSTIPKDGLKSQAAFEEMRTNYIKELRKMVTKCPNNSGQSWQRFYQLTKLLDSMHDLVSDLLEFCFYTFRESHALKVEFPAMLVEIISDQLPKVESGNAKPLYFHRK
As to the kind of experiment: Displacement of [3H]aldosterone from human Mineralocorticoid receptor. A digest of the protocol: (§1)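 Human steroid receptor (PR, MR, AR, ERα) binding measured by radioligand displacement, with IC50s determined in duplicate. Values without a range come from a single experiment, and values with a range are geometric means of repeat experiments.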
(In general: Displacement assays read how much labelled ligand stays bound in the presence of the test substance.)

For assay [2], the target named is T2, Glucocorticoid receptor (Homo sapiens, UniProt P04150).
T2 sequence (P04150 whole entry): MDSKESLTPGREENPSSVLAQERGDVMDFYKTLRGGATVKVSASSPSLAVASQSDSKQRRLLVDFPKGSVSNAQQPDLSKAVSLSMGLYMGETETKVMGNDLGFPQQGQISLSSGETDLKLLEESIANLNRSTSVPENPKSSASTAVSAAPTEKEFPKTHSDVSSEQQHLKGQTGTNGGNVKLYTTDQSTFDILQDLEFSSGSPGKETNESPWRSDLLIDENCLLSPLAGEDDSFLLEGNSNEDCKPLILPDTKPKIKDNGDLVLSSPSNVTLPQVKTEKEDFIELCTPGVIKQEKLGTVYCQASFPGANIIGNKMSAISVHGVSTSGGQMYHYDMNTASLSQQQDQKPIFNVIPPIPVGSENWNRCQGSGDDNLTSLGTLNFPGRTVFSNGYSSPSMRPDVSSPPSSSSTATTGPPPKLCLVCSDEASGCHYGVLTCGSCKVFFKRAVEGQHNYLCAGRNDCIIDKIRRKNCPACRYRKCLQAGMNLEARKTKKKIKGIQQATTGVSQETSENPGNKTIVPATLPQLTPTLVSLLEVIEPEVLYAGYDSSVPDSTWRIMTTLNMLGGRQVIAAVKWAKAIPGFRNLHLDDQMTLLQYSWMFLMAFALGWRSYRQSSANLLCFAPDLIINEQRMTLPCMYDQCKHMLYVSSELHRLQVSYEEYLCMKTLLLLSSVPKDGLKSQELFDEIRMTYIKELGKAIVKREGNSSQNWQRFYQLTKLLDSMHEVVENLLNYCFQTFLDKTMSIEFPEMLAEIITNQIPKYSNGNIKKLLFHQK

A further assay addresses T3, Progesterone receptor (Homo sapiens, UniProt P06401).
T3 sequence (P06401 whole entry): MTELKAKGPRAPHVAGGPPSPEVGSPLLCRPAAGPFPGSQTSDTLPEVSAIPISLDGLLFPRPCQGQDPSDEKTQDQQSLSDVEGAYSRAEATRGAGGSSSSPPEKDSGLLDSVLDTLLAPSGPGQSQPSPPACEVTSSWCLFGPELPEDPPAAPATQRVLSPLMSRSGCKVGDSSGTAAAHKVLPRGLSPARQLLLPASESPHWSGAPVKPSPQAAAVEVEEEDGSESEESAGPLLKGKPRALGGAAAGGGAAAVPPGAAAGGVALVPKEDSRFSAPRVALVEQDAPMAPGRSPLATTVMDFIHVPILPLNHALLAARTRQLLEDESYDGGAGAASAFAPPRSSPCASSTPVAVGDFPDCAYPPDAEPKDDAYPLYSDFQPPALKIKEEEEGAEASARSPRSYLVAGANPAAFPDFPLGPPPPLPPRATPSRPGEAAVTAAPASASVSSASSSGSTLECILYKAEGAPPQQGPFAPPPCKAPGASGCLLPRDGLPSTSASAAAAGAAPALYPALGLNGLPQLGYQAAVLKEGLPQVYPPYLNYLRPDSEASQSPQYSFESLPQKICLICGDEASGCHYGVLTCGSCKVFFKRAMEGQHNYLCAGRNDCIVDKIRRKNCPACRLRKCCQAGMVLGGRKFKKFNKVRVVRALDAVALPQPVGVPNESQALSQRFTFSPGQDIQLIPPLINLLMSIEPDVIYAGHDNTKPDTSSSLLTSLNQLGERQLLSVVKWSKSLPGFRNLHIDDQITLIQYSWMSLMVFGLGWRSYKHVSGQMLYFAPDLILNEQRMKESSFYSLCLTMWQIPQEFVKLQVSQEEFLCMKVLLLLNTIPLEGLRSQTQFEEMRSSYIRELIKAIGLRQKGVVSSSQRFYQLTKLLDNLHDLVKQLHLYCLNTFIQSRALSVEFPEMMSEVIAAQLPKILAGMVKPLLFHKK
Kind of assay: Displacement of [3H]progesterone from human Progesterone receptor. The essentials:
as §1

The target of assay [3] is T2, Glucocorticoid receptor. Kind of assay: Displacement of [3H]dexamethasone from human Glucocorticoid receptor (GR); Value ranges from 3-4 nM. The essentials: (§2)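 Binding to human GR; IC50 reported as the geometric mean of two experiments (three for some values), each run in duplicate, with the range of the experiments given.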
Assay [4] has as its target T2, Glucocorticoid receptor. As to the kind of experiment: Displacement of [3H]dexamethasone from human Glucocorticoid receptor (GR); […].
In assay [5] the target is T2, Glucocorticoid receptor. Kind of assay: Displacement of [3H]dexamethasone from human Glucocorticoid receptor (GR); Value ranges from 6-7 nM. A digest of the protocol:
as §2

The target of assay [6] is T2, Glucocorticoid receptor. Kind of assay: Displacement of [3H]dexamethasone from human Glucocorticoid receptor (GR); Value ranges from 70-92 nM.

Structures are written as SMILES.

On to `COc1cccc2c1-c1ccc(NS(C)(=O)=O)cc1C(c1cccs1)O2` (stereo not given), for which the figures for the half-inhibitory concentration (IC50) (in assay [1]; against Glucocorticoid receptor [2]; at Progesterone receptor) were 2250 nM, 7 nM and 450 nM, respectively.

Consider `COc1cccc2c1-c1ccc(NS(C)(=O)=O)cc1C(c1cccc(F)c1)O2` (stereo not given), for which the half-inhibitory concentration (IC50) (as a rule, the point on the concentration scale where inhibition reaches its midpoint) turned out to be 683 nM in assay [1], 3 nM at Glucocorticoid receptor [3] and 476 nM on Progesterone receptor.

On to `COc1cccc2c1-c1ccc(NS(C)(=O)=O)cc1C(c1ccc(F)cc1)O2` (stereo not given), for which the values for the 50% inhibitory concentration (IC50) (in assay [1]; at Glucocorticoid receptor [4]; on Progesterone receptor) were 2480 nM, 29 nM and 1160 nM, respectively.

On to `COc1cccc2c1-c1ccc(NS(C)(=O)=O)cc1C(c1ccc(C)cc1)O2` (stereo not given), for which the half-maximal inhibitory concentration (IC50) amounted to 651 nM in assay [1], 7 nM on Glucocorticoid receptor [5] and 673 nM on Progesterone receptor.

Regarding `CCOc1cccc2c1-c1ccc(NS(C)(=O)=O)cc1C(c1ccccc1)O2` (stereo not given), the 50% inhibitory concentration (IC50) in assay [1] was found to be 893 nM; at Progesterone receptor, 6900 nM; at Glucocorticoid receptor [6] it was 81 nM.

The record behind these values is ChEMBL document CHEMBL1147539, “Synthesis and biological evaluation of novel, selective, nonsteroidal glucocorticoid receptor antagonists” (Bioorg Med Chem Lett, 2004).
